Assays:
SUMO-activating enzyme [1] = target: T1, SUMO-activating enzyme (Homo sapiens, UniProt Q9UBT2); assay: Inhibition of SAE in human HCT116 cells assessed as redistribution of SUMO2/3 proteins from nucleus to cytosol preincubated for 2 hrs followed by compound washout and measured after 8 hrs by immunofluorescence assay; type: cell-based, HCT-116
How it was run: (§1)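 Washout format of the SUMO2/3 immunofluorescence assay in HCT116 cells. Cells were exposed to a range of concentrations for 2 h, then washed free of compound.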

NEDD8 activating enzyme = target: T2, NEDD8 activating enzyme (Homo sapiens, UniProt Q8TBC4); assay: Inhibition of recombinant NAE (unknown origin) in presence of ATP at Km concentration by HTRF assay; type: protein-complex assay
T2 sequence (Q8TBC4 whole entry): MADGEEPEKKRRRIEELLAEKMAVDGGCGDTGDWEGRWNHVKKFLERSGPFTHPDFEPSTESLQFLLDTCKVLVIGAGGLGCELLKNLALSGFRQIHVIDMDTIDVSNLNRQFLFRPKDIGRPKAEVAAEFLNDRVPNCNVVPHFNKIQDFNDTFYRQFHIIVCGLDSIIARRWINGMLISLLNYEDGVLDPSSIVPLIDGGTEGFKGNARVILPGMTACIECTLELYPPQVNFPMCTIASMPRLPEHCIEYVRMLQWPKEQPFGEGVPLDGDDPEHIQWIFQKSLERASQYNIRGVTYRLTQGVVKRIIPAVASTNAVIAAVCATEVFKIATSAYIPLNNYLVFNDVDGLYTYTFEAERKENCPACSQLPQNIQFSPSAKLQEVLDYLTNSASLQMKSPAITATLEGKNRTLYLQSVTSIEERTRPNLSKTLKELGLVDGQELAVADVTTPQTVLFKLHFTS
T2 sequence (Q13564 whole entry): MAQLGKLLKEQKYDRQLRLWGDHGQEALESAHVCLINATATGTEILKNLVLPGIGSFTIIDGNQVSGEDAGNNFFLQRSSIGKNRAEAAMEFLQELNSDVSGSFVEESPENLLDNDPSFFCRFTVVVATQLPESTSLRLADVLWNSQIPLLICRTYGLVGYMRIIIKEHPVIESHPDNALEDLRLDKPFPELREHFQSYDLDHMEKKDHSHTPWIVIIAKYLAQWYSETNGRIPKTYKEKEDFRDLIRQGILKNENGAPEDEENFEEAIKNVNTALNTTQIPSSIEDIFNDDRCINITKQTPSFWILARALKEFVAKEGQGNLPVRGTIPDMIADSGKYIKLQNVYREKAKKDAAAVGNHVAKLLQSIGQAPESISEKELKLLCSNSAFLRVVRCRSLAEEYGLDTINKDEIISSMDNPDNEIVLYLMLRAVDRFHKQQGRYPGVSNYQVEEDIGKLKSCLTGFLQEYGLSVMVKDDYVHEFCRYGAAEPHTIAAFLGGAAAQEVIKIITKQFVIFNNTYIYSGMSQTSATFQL

SUMO-activating enzyme [2] = target: T1, SUMO-activating enzyme; assay: Inhibition of SAE in human HCT116 cells assessed as redistribution of SUMO2/3 proteins from nucleus to cytosol preincubated for 2 hrs followed by compound washout and measured immediately by immunofluorescence assay; type: cell-based, HCT-116; how it was run: as §1
[3] = Inhibition of recombinant UAE (unknown origin) in presence of ATP at Km concentration by HTRF assay; design: species or system Homo sapiens
SUMO-activating enzyme [4] = target: T1, SUMO-activating enzyme; assay: Inhibition of SAE in human HCT116 cells assessed as reduction in redistribution of SUMO2/3 proteins from nucleus to cytosol incubated for 4 hrs by immunofluorescence assay; type: cell-based, HCT-116
How it was run: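 HCT-116 cells exposed to compound across a concentration range for 4 h, then stained with anti-SUMO2/3 monoclonal antibody. Automated imaging scored the nuclear (inner) to cytoplasmic (outer) SUMO2/3 ratio. IC50 taken from the dose response.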

SUMO-activating enzyme [5] = target: T1, SUMO-activating enzyme; assay: Inhibition of recombinant SAE (unknown origin) assessed as reduction in transfer of SUMO1 to UBC9 using SUMO1 as a substrate in presence of ATP at Km concentration by HTRF assay; type: protein-complex assay
How it was run: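 HTRF transthiolation assay measuring transfer of SUMO1 to UBC9, the E2 for SAE.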

T1 sequence (Q9UBE0 whole entry): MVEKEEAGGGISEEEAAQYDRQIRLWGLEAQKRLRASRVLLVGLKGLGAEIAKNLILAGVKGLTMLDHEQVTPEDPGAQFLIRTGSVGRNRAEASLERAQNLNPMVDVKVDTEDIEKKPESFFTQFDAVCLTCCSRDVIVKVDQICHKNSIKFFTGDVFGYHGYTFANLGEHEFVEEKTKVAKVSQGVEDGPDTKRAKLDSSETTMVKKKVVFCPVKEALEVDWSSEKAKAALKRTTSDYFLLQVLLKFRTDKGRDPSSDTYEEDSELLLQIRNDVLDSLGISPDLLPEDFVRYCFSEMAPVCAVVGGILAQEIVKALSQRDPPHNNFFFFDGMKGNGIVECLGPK
T1 sequence (Q9UBT2 whole entry): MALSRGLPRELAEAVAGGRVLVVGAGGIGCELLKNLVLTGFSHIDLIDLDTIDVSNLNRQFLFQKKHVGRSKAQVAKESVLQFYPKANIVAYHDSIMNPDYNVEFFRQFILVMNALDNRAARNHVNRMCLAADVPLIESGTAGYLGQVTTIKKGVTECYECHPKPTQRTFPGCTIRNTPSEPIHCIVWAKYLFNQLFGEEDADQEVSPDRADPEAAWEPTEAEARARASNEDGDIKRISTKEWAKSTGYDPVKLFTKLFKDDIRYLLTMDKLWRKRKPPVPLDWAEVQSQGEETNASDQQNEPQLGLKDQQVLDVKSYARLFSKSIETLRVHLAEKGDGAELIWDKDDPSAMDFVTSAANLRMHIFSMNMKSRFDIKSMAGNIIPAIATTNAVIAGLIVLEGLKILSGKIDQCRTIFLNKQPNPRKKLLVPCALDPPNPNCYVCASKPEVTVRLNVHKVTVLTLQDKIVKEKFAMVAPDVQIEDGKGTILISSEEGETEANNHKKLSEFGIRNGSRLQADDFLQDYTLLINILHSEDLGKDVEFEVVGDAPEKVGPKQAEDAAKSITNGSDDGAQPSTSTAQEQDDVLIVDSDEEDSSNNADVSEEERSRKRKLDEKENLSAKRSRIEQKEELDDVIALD

Structure (SMILES)	IC50 (SUMO-activating enzyme [1])	IC50 (NEDD8 activating enzyme)	IC50 (SUMO-activating enzyme [2])	IC50 [3]	IC50 (SUMO-activating enzyme [4])	IC50 (SUMO-activating enzyme [5])
Cc1sc(C(=O)c2cncnc2N[C@@H]2C[C@H](COS(N)(=O)=O)[C@@H](O)C2)cc1C1OCCc2ccccc21 (stereo partly specified)	0.014 µM	0.102 µM	0.004 µM	> 1 µM	0.006 µM	0.0003 µM
NS(=O)(=O)OC[C@H]1C[C@@H](Nc2ncncc2C(=O)c2cc(C(O)c3cccc(Cl)n3)c(Cl)s2)C[C@@H]1O (stereo partly specified)	0.142 µM	0.34 µM	0.016 µM	> 1 µM	0.014 µM	0.0002 µM
NS(=O)(=O)OC[C@H]1C[C@@H](Nc2ncncc2C(=O)c2cc([C@@H]3OCCc4ccccc43)cs2)C[C@@H]1O	0.039 µM	0.198 µM	0.005 µM	> 1 µM	0.004 µM	0.0004 µM
NC(c1cccc(Cl)c1)c1cc(C(=O)c2cncnc2N[C@@H]2C[C@H](COS(N)(=O)=O)[C@@H](O)C2)sc1Cl (stereo partly specified)	0.039 µM	0.861 µM	0.017 µM	> 1 µM	0.01 µM	0.0004 µM
Cc1sc(C(=O)c2cncnc2N[C@@H]2C[C@H](COS(N)(=O)=O)[C@@H](O)C2)cc1C(N)c1cccc(Cl)c1 (stereo partly specified)	0.038 µM	0.235 µM	0.019 µM	> 1 µM	0.016 µM	0.0002 µM
Cc1sc(C(=O)c2cncnc2N[C@@H]2C[C@H](COS(N)(=O)=O)[C@@H](O)C2)cc1C(O)c1cccc(Cl)c1 (stereo partly specified)	0.021 µM	0.064 µM	0.008 µM	> 1 µM	0.006 µM	0.0003 µM
NS(=O)(=O)OC[C@H]1C[C@@H](Nc2ncncc2C(=O)c2cc(C(O)c3cccc(Cl)c3)c(Cl)s2)C[C@@H]1O (stereo partly specified)	0.07 µM	0.341 µM	0.017 µM	> 1 µM	0.009 µM	0.0003 µM
NC(c1cccc(Cl)c1)c1csc(C(=O)c2cncnc2N[C@@H]2C[C@H](COS(N)(=O)=O)[C@@H](O)C2)c1 (stereo in doubt; 33)	0.499 µM	> 1 µM	0.083 µM		0.05 µM	0.0007 µM
NS(=O)(=O)OC[C@H]1C[C@@H](Nc2ncncc2C(=O)c2cc(C3NCCc4ccccc43)cs2)C[C@@H]1O (stereo partly specified)	0.503 µM	> 1 µM	0.365 µM	> 1 µM	0.078 µM	0.001 µM
NS(=O)(=O)OC[C@H]1C[C@@H](Nc2ncncc2C(=O)c2cc(C3NCCc4ccc(Cl)cc43)c(Cl)s2)C[C@@H]1O (stereo partly specified)	0.017 µM	> 1 µM	0.009 µM	> 1 µM	0.007 µM	0.0004 µM
CC(O)(c1cccc(Cl)c1)c1csc(C(=O)c2cncnc2N[C@@H]2C[C@H](COS(N)(=O)=O)[C@@H](O)C2)c1 (stereo partly specified)	0.233 µM	0.343 µM	0.019 µM	> 1 µM	0.012 µM	0.0002 µM
NS(=O)(=O)OC[C@H]1C[C@@H](Nc2ncncc2C(=O)c2cc(C3NCCc4ccc(Cl)cc43)cs2)C[C@@H]1O (stereo partly specified)	0.142 µM	> 1 µM	0.167 µM	> 1 µM	0.027 µM	0.0008 µM
CC(N)(c1cccc(Cl)c1)c1csc(C(=O)c2cncnc2N[C@@H]2C[C@H](COS(N)(=O)=O)[C@@H](O)C2)c1 (stereo partly specified)	0.101 µM	> 1 µM	0.029 µM	> 1 µM	0.016 µM	0.0003 µM
CC(O)(c1csc(C(=O)c2cncnc2N[C@@H]2C[C@H](COS(N)(=O)=O)[C@@H](O)[C@H]2O)c1)c1cccc(Br)n1 (stereo partly specified)	0.361 µM	0.031 µM	0.251 µM	0.616 µM	0.047 µM	0.0001 µM
NS(=O)(=O)OC[C@H]1C[C@@H](Nc2ncncc2C(=O)c2cc(C3OCCc4ccc(Cl)cc43)cs2)C[C@@H]1O (stereo partly specified)	0.022 µM	0.45 µM	0.007 µM	> 1 µM	0.008 µM	0.0005 µM
NS(=O)(=O)OC[C@H]1C[C@@H](Nc2ncncc2C(=O)c2cc(Cc3cccc(Cl)c3)c(Cl)s2)C[C@@H]1O	1.4 µM	0.681 µM	0.184 µM	> 1 µM	0.108 µM	0.0036 µM
NS(=O)(=O)OC[C@H]1C[C@@H](Nc2ncncc2C(=O)c2cc(C3OCCc4ccc(Cl)cc43)c(Cl)s2)C[C@@H]1O (stereo partly specified)	0.014 µM	> 1 µM	0.01 µM	> 1 µM	0.008 µM	0.001 µM
NS(=O)(=O)OC[C@H]1C[C@@H](Nc2ncncc2C(=O)c2cc(C(O)c3cccc(Cl)c3)cs2)C[C@@H]1O (stereo in doubt; 31)	0.955 µM	0.216 µM	0.043 µM		0.055 µM	0.0002 µM
Cc1sc(C(=O)c2cncnc2N[C@@H]2C[C@H](COS(N)(=O)=O)[C@@H](O)C2)cc1C1OCCc2cccnc21 (stereo partly specified)	0.064 µM	0.507 µM	0.019 µM	> 1 µM		0.0002 µM
NS(=O)(=O)OC[C@H]1C[C@@H](Nc2ncncc2C(=O)c2csc(Cc3cccc(Br)c3)c2)C[C@@H]1O		0.523 µM		> 1 µM	4.93 µM	0.018 µM
NS(=O)(=O)OC[C@H]1C[C@@H](Nc2ncncc2C(=O)c2ccn(Cc3cccc(Cl)c3)n2)C[C@@H]1O		0.242 µM		> 1 µM	0.02 µM	0.0007 µM
CN1CCc2ccc(Cl)cc2C1c1csc(C(=O)c2cncnc2N[C@@H]2C[C@H](COS(N)(=O)=O)[C@@H](O)C2)c1 (stereo partly specified)		> 1 µM		> 1 µM	0.638 µM	0.0025 µM
NS(=O)(=O)OC[C@H]1C[C@@H](Nc2ncncc2C(=O)c2ccn(Cc3cccc(Br)c3)c2)C[C@@H]1O		0.01 µM		> 1 µM	0.014 µM	0.0006 µM
Cc1cccc(Cn2ccc(C(=O)c3cncnc3N[C@@H]3C[C@H](COS(N)(=O)=O)[C@@H](O)C3)n2)c1		0.308 µM		> 1 µM	0.029 µM	0.0017 µM
